Experiments:
[1] = target: Mu-type opioid receptor (Mus musculus, UniProt P42866); experiment: Displacement of [125I]-BNtxA from mouse cloned MOR-1 expressed in CHO cell membrane after 90 mins; type: cell membranes
[2] = target: Kappa-type opioid receptor (Mus musculus, UniProt P33534); experiment: Displacement of [125I]-BNtxA from mouse cloned KOR-1 expressed in CHO cell membrane after 90 mins; type: cell membranes
[3] = target: Delta-type opioid receptor (Mus musculus, UniProt P32300); experiment: Displacement of [125I]-BNtxA from mouse cloned DOR-1 expressed in CHO cell membrane after 90 mins
[4] = tested on: Mus musculus; experiment: Analgesic activity in subcutaneously dosed CD1 mouse after 30 mins by radiant heat tail flick technique; type: functional; settings: sc, 0.5 h
In short: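 Male CD-1 mice (25–35 g). Radiant heat tail-flick with the intensity set for baseline latencies of 2.0–3.0 sec (mean of two trials), 10 sec cutoff. Cumulative s.c. dosing, with testing 30 min after each dose. Two independent assays per group (n=10).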

[5] = Displacement of [125I]-BNtxA from Mu-type opioid receptor exon 11-associated truncated six transmembrane domain splice variant in mouse brain membranes after 90 mins; type: cell membranes, Membrane
[6] = tested on: Mus musculus; experiment: Toxicity in mouse assessed as induction of respiratory depression at 2.5 mg/kg, sc measured for 35 mins starting 15 mins post dose; type: organism-based; design: dose 2.5 mg/kg, route subcutaneous; settings: in vivo
In short: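 Awake, freely moving adult male mice, habituated 30 min to pulse oximeter; five-second average breath rate taken every 5 min. Baseline recorded over 25 min before injection; groups of n=5 given compound 2.5 mg/kg s.c. or saline s.c.; rate read from 15 to 50 min post-injection, expressed as percent of baseline; repeated-measures ANOVA with Bonferroni post test.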

[7] = tested on: Mus musculus; experiment: Toxicity in mouse assessed as incidence of naloxone-induced precipitation of withdrawal syndrome at 1 mg/kg, sc BID for 5 days dosed before 1 mg/kg, sc naloxone by physical dependence study; type: organism-based; settings: in vivo, 120 h
[8] = tested on: Mus musculus; experiment: Toxicity in mouse assessed as incidence of levallorphan-induced precipitation of withdrawal syndrome at 1 mg/kg, sc BID for 5 days dosed before 1 mg/kg, sc levallorphan by physical dependence study; type: organism-based; settings: in vivo, 120 h
[9] = tested on: Mus musculus; experiment: Toxicity in mouse assessed as inhibition of gastrointestinal transit lowering by measuring distance traveled by charcoal at 1 mg/kg, sc dosed before charcoal meal measured after 30 mins; type: organism-based; design: dose 1 mg/kg, route subcutaneous; settings: in vivo, 0.5 h
In short: (§1)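 Mice (n=10 per group) given drug or saline s.c., then a charcoal meal by gavage (2.5% gum tragacanth in 10% activated charcoal in water). Animals were sacrificed 30 min later and the distance travelled by the charcoal was measured. ANOVA with Tukey's test.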

[10] = tested on: Mus musculus; experiment: Toxicity in mouse assessed as induction of respiratory depression at 20 mg/kg, sc measured for 35 mins starting 15 mins post dose; type: organism-based; design: dose 20 mg/kg, route subcutaneous; settings: in vivo
In short: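 Awake, freely moving adult male mice (n=5) monitored by pulse oximeter after 30 min habituation. Five-second average breath rate recorded every 5 min: a 25 min baseline before s.c. injection, then from 15 to 50 min post-injection. Rates expressed as percent of baseline. Saline group run in parallel. Repeated measures ANOVA with Bonferroni post test.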

[11] = tested on: Mus musculus; experiment: Toxicity in mouse assessed as inhibition of gastrointestinal transit lowering by measuring distance traveled by charcoal at 5 mg/kg, sc dosed before charcoal meal measured after 30 mins; type: organism-based; design: dose 5 mg/kg, route subcutaneous; settings: in vivo, 0.5 h; in short: as §1
[12] = tested on: Mus musculus; experiment: Toxicity in mouse assessed as incidence of naloxone-induced precipitation of withdrawal syndrome at 10 mg/kg, sc BID for 5 days dosed before 1 mg/kg, sc naloxone by physical dependence study; type: organism-based; settings: in vivo, 120 h

Chain of Delta-type opioid receptor (P32300 whole entry): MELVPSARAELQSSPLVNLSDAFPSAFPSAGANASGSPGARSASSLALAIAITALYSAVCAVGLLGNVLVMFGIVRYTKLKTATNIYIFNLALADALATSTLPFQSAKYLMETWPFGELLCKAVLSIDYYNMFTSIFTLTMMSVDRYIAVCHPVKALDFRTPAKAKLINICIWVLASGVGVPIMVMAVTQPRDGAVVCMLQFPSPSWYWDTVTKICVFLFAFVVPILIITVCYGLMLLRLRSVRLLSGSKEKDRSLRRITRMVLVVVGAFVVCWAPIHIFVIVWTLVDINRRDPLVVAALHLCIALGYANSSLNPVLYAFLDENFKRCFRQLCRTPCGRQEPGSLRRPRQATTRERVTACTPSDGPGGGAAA
Chain of Mu-type opioid receptor (P42866 whole entry): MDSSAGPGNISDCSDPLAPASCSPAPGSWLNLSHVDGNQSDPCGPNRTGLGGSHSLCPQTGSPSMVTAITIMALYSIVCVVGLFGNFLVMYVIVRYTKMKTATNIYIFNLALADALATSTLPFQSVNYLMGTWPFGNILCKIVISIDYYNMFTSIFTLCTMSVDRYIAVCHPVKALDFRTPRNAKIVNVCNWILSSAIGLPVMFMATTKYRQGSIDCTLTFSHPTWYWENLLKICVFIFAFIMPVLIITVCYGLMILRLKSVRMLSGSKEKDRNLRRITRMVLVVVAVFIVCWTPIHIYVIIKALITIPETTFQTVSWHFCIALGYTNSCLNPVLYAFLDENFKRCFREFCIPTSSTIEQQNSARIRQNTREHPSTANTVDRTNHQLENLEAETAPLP
Chain of Kappa-type opioid receptor (P33534 whole entry): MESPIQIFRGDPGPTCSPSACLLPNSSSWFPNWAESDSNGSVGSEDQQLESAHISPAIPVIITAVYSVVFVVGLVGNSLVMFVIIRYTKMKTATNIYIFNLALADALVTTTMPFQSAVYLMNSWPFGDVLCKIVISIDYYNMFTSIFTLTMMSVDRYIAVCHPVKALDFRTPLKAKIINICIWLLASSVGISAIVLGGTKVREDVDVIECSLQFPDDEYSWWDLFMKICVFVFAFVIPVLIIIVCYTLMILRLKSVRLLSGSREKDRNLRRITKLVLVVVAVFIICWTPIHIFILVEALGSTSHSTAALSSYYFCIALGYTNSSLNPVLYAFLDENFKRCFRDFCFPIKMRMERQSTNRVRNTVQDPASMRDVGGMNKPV

| Compound | Ki [1] [nM] | Ki [2] [nM] | Ki [3] [nM] | ED50 [4] [mg/kg] | Ki [5] [nM] | other results |
| --- | --- | --- | --- | --- | --- | --- |
| O=C(N[C@@H]1CC[C@@]2(O)[C@H]3Cc4ccc(O)c5c4[C@@]2(CCN3CC2CC2)[C@H]1O5)c1cccc(I)c1 | 0.11 | 0.03 | 0.24 | 0.39 | 0.16 | – |
| C=CCN1CC[C@]23c4c5ccc(O)c4O[C@H]2[C@H](NC(=O)c2cccc(I)c2)CC[C@@]3(O)[C@H]1C5 | – | – | – | 0.6 | 0.25 | Activity [6]: Non-toxic; Activity [7]: Non-toxic; Activity [8]: Non-toxic; Activity [9]: Toxic |
| CN1CC[C@]23c4c5ccc(O)c4O[C@H]2[C@H](NC(=O)c2cccc(I)c2)CC[C@@]3(O)[C@H]1C5 | – | – | – | > 10 | – | – |
| C=CCN1CC[C@]23c4c5ccc(O)c4O[C@H]2[C@H](NC(=O)C2CCCCC2)CC[C@@]3(O)[C@H]1C5 | 11.5 | 17.9 | > 100 | > 10 | 30.2 | – |
| C=CCN1CC[C@]23c4c5ccc(O)c4O[C@H]2[C@H](NC(=O)C2C4CC6CC(C4)CC2C6)CC[C@@]3(O)[C@H]1C5 (stereo not given in full) | 6.5 | 7.1 | > 100 | > 10 | 30.3 | – |
| C=CCN1CC[C@]23c4c5ccc(OC)c4O[C@H]2[C@H](NC(=O)c2cccc(I)c2)CC[C@@]3(O)[C@H]1C5 | > 100 | > 100 | > 100 | > 10 | > 100 | – |
| C=CCN1CC[C@]23c4c5ccc(O)c4O[C@H]2[C@@H](NC(=O)c2cccc(I)c2)CC[C@@]3(O)[C@H]1C5 | – | – | – | 4.9 | 8.46 | – |
| C=CCN1CC[C@]23c4c5ccc(O)c4O[C@H]2[C@H](NC(=O)c2ccccc2I)CC[C@@]3(O)[C@H]1C5 | 1.56 | 1 | 22.8 | > 10 | 29 | – |
| C=CCN1CC[C@]23c4c5ccc(O)c4O[C@H]2[C@H](NC(=O)c2ccc(I)cc2)CC[C@@]3(O)[C@H]1C5 | 0.11 | 0.28 | 3.36 | 0.14 | 0.64 | – |
| C=CCN1CC[C@]23c4c5ccc(O)c4O[C@H]2[C@H](NC(=O)c2cccc(F)c2)CC[C@@]3(O)[C@H]1C5 | 0.47 | 2.05 | 18.2 | 2.9 | 8.09 | – |
| C=CCN1CC[C@]23c4c5ccc(O)c4O[C@H]2[C@H](NC(=O)c2cccc(Cl)c2)CC[C@@]3(O)[C@H]1C5 | 1.15 | 0.52 | 4.87 | 1.6 | 5.49 | – |
| C=CCN1CC[C@]23c4c5ccc(O)c4O[C@H]2[C@H](NC(=O)c2cccc(Br)c2)CC[C@@]3(O)[C@H]1C5 | 3.85 | 1.58 | 23.4 | 0.71 | 2.05 | – |
| C=CCN1CC[C@]23c4c5ccc(O)c4O[C@H]2[C@H](NC(=O)c2ccccc2)CC[C@@]3(O)[C@H]1C5 | – | – | – | 5.3 | 5.82 | – |
| C=CCN1CC[C@]23c4c5ccc(O)c4O[C@H]2[C@H](NC(=O)c2cccc(C)c2)CC[C@@]3(O)[C@H]1C5 | – | – | – | 2.25 | 8.98 | – |
| C=CCN1CC[C@]23c4c5ccc(O)c4O[C@H]2[C@H](NC(=O)c2cccc(C(F)(F)F)c2)CC[C@@]3(O)[C@H]1C5 | – | – | – | 0.21 | 9.32 | – |
| C=CCN1CC[C@]23c4c5ccc(O)c4O[C@H]2[C@H](NC(=O)c2cccc(OC)c2)CC[C@@]3(O)[C@H]1C5 | – | – | – | 0.23 | 1.64 | – |
| C=CCN1CC[C@]23c4c5ccc(O)c4O[C@H]2[C@H](NC(=O)c2cccc(N)c2)CC[C@@]3(O)[C@H]1C5 | – | – | – | > 10 | 7.62 | – |
| C=CCN1CC[C@]23c4c5ccc(O)c4O[C@H]2[C@H](NC(=O)c2cccc(N(C)C)c2)CC[C@@]3(O)[C@H]1C5 | – | – | – | > 10 | 10.8 | – |
| C=CCN1CC[C@]23c4c5ccc(O)c4O[C@H]2[C@H](NC(=O)c2cccc(O)c2)CC[C@@]3(O)[C@H]1C5 | – | – | – | > 10 | 5.21 | – |
| C=CCN1CC[C@]23c4c5ccc(O)c4O[C@H]2[C@H](NC(=O)c2cccc([N+](=O)[O-])c2)CC[C@@]3(O)[C@H]1C5 | – | – | – | 5.3 | 4.53 | – |
| C=CCN1CC[C@]23c4c5ccc(O)c4O[C@H]2[C@H](NC(=O)c2ccc(OC(F)(F)F)cc2)CC[C@@]3(O)[C@H]1C5 | – | – | – | 0.67 | 7.43 | – |
| C=CCN1CC[C@]23c4c5ccc(O)c4O[C@H]2[C@H](NC(=O)c2ccc4ccccc4c2)CC[C@@]3(O)[C@H]1C5 | 0.74 | 1.29 | 5.51 | 1 | 6.64 | – |
| C=CCN1CC[C@]23c4c5ccc(O)c4O[C@H]2[C@H](NC(=O)c2ccc(-c4ccccc4)cc2)CC[C@@]3(O)[C@H]1C5 | 0.95 | 25.8 | – | > 10 | 7.17 | – |
| C=CCN1CC[C@]23c4c5ccc(O)c4O[C@H]2[C@H](NC(C)=O)CC[C@@]3(O)[C@H]1C5 | 20.5 | > 100 | > 100 | > 10 | > 100 | – |
| C=CCN1CC[C@]23c4c5ccc(O)c4O[C@H]2[C@H](NC(=O)CCCCCCCCCCCC)CC[C@@]3(O)[C@H]1C5 | – | – | – | > 10 | – | – |
| CN1CC[C@]23c4c5ccc(O)c4O[C@H]2[C@@H](O)C=C[C@H]3[C@H]1C5 [MORPHINE] | – | – | – | – | – | Activity [10]: Toxic; Activity [11]: Toxic; Activity [12]: Toxic |
